According to ChEMBL document CHEMBL4014327 (J Med Chem, 2017):
Values after ≈ are worked out from the molar mass of the structure shown.

Legend:
[1] = Apparent permeability in RRCK cells from apical to basolateral side; format: ADME, cell-based, Canis lupus familiaris, MDCKII-LE; settings: dog, MDCK
In short: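 RRCK cell monolayer permeability assay; apparent permeability reported in cm/s.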

[2] = Lipophilicity, log D of compound; format: physicochemical; settings: octanol/water
CYP1A2 = CYP1A2 (Homo sapiens, UniProt P05177); assay: Inhibition of CYP1A2 in human liver microsomes at 3 uM; format: ADME
CYP2D6 = CYP2D6 (Homo sapiens, UniProt P10635); assay: Inhibition of CYP2D6 in human liver microsomes at 3 uM; format: ADME
CYP3A4 = CYP3A4 (Homo sapiens, UniProt P08684); assay: Inhibition of CYP3A4 in human liver microsomes at 3 uM; format: ADME
[3] = Solubility of compound in water at pH 8.1; format: physicochemical
In short: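 Solubility of crystalline material measured in phosphate-buffered saline pH 6.7, unbuffered water pH 8.1 and simulated fasted-state intestinal fluid pH 6.5, reported in μg/mL.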

[4] = Half life in Wistar Han rat at 5 mg/kg, po administered as single dose; format: ADME, organism-based; settings: in vivo
Rattus norvegicus [5] = assay: Plasma clearance in Wistar Han rat at 1 mg/kg, iv administered as single dose; format: ADME, organism-based; settings: in vivo
Canis familiaris = assay: Plasma clearance in Beagle dog at 1 mg/kg, iv administered as single dose; format: ADME, organism-based, Canis lupus familiaris; settings: in vivo
Cynomolgus monkey = assay: Plasma clearance in cynomolgus monkey at 1 mg/kg, iv administered as single dose; format: ADME, organism-based, Macaca fascicularis; settings: in vivo
[6] = Oral bioavailability in Beagle dog at 5 mg/kg administered as single dose; format: ADME, organism-based, Canis lupus familiaris; settings: in vivo
[7] = target: MAP kinase-interacting serine/threonine-protein kinase 2 (Homo sapiens) (UniProt Q9HBH9); assay: Inhibition of N-terminal-GST-tagged human full length MNK2 expressed in baculovirus at 200 nM
[8] = target: Dual specificity protein kinase CLK4 (Homo sapiens) (UniProt Q9HAZ1); assay: Inhibition of recombinant human full length GST-tagged CLK4 expressed in baculovirus at 200 nM
[9] = target: Casein kinase I isoform gamma-1 (Homo sapiens) (UniProt Q9HCP0); assay: Inhibition of recombinant human full length GST-tagged CK1gamma1 expressed in baculovirus at 200 nM
[10] = target: T1, Interleukin-1 receptor-associated kinase 4 (Homo sapiens) (UniProt Q9NWZ3); assay: Inhibition of IRAK4 in human THP1 cell lysate at 200 nM
T1 sequence (whole entry): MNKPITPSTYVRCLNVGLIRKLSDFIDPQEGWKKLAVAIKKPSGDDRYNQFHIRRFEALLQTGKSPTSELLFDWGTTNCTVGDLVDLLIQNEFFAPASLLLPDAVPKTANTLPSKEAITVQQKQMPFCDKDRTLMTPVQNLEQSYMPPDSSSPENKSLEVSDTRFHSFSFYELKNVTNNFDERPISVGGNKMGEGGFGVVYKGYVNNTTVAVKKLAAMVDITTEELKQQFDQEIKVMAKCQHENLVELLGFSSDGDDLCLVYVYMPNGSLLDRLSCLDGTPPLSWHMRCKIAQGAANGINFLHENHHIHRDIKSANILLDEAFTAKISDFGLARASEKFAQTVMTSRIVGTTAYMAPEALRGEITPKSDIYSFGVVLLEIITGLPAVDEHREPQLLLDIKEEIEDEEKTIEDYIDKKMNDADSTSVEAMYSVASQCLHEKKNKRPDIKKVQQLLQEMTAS

[11] = target: Interleukin-1 receptor-associated kinase 3 (Homo sapiens) (UniProt Q9Y616); assay: Inhibition of IRAK3 in human THP1 cell lysate at 200 nM
[12] = target: Casein kinase I isoform gamma-2 (Homo sapiens) (UniProt P78368); assay: Inhibition of CK1gamma2 in human THP1 cell lysate at 200 nM
hERG (KCNH2) = hERG (KCNH2) (Homo sapiens, UniProt Q12809); assay: Inhibition of human ERG at 100 uM by voltage clamp assay
In short: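 hERG current measured by voltage clamp, test compound at 100 μM; percent current inhibition.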

Cytochrome P450 2C8 = Cytochrome P450 2C8 (Homo sapiens, UniProt P10632); assay: Time dependent inhibition of CYP2C8 in human liver microsomes at 100 uM; format: ADME
In short: (§1)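 Time-dependent inhibition assessed in pooled human liver microsomes with probe substrates, test compound at 100 μM.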

Cytochrome P450 2C9 = Cytochrome P450 2C9 (Homo sapiens, UniProt P11712); assay: Time dependent inhibition of CYP2C9 in human liver microsomes at 100 uM; format: ADME; in short: as §1
Cytochrome P450 2D6 = Cytochrome P450 2D6 (Homo sapiens, UniProt P10635); assay: Time dependent inhibition of CYP2D6 in human liver microsomes at 100 uM; format: ADME
In short: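 Pooled human liver microsomes with CYP probe substrates. Time-dependent inhibition was assessed across CYP1A2, 2B6, 2C8, 2C9, 2C19 and 2D6, with test compound at 100 μM.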

Rattus norvegicus [13] = assay: Inhibition of LPS induced TNFalpha secretion in Sprague-Dawley rat assessed as decrease in TNFalpha level in serum at 0.3 mg/kg, po pretreated for 1 hr followed by LPS challenge measured after 1.5 hrs relative to control; format: functional
In short: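 Male Sprague-Dawley rats, 6-8 weeks old, n = 6-9 per group. Test article was given orally at 0.3, 1, 3 or 30 mg/kg as a solution or suspension in 0.5% methylcellulose and 2% Tween 80 in water; controls received vehicle alone. Ultrapure LPS (0.01 mg/kg) was given iv 1 h later. Blood was drawn 1.5 h after challenge, and serum TNF was measured by MSD.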

Plasma [14] = assay: Free plasma concentration in Sprague-Dawley rat LPS model at 1 mg/kg, po after 2.5 hrs; format: ADME, organism-based; settings: in vivo
In short: (§2)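 Male Sprague−Dawley rats, 6−8 weeks old, n = 6−9 per group. Dosed orally at 0.3, 1, 3 or 30 mg/kg in 0.5% methylcellulose/2% Tween 80 in water. Ultrapure LPS 0.01 mg/kg iv given 1 h after dosing. Plasma exposure taken 2.5 h after oral dosing and reported as free concentration using fraction unbound in rat plasma.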

Plasma [15] = assay: Free plasma concentration in Sprague-Dawley rat LPS model at 30 mg/kg, po after 2.5 hrs; format: ADME, organism-based; settings: in vivo; in short: as §2

Sequence of Casein kinase I isoform gamma-1 (Homo sapiens) (Q9HCP0 whole entry, looked up, canonical isoform): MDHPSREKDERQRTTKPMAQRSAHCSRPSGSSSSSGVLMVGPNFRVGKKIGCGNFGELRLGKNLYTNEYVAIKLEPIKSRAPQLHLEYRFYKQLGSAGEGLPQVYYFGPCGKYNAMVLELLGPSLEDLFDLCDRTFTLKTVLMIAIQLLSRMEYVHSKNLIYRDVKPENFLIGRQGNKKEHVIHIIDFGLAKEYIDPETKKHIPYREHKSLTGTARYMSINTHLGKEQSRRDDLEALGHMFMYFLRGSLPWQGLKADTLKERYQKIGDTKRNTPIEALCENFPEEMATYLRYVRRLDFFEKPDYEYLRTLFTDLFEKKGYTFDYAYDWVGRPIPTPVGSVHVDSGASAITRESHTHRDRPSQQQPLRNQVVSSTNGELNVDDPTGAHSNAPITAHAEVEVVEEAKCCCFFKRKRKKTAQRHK
Sequence of CYP3A4 (P08684 whole entry): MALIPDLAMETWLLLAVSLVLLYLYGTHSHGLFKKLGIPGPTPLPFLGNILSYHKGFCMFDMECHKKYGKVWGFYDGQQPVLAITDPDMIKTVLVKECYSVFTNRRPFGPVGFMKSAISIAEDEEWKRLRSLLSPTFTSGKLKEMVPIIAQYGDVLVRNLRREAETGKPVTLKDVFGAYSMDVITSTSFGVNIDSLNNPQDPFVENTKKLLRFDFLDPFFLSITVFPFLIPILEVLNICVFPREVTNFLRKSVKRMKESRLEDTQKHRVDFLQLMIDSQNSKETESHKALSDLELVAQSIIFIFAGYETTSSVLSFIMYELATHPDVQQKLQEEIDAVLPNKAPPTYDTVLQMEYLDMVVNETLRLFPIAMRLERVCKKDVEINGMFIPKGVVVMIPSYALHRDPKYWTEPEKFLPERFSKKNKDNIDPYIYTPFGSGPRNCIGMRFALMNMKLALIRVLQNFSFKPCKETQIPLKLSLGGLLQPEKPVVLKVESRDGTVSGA
Sequence of Cytochrome P450 2C8 (P10632 whole entry): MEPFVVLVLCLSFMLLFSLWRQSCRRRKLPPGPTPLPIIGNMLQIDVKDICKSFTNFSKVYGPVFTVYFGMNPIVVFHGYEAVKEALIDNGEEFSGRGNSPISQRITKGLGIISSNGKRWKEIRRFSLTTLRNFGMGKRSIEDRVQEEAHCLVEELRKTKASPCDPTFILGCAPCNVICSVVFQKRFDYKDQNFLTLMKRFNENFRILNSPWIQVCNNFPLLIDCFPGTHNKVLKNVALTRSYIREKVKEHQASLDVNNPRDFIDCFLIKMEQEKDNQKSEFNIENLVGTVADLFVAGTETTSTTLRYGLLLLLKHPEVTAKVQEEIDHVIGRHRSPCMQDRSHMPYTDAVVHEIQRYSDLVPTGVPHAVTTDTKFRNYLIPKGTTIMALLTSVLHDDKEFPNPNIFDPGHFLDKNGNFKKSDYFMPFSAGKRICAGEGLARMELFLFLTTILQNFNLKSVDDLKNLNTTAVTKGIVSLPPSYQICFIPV
Sequence of CYP2D6 (P10635 whole entry): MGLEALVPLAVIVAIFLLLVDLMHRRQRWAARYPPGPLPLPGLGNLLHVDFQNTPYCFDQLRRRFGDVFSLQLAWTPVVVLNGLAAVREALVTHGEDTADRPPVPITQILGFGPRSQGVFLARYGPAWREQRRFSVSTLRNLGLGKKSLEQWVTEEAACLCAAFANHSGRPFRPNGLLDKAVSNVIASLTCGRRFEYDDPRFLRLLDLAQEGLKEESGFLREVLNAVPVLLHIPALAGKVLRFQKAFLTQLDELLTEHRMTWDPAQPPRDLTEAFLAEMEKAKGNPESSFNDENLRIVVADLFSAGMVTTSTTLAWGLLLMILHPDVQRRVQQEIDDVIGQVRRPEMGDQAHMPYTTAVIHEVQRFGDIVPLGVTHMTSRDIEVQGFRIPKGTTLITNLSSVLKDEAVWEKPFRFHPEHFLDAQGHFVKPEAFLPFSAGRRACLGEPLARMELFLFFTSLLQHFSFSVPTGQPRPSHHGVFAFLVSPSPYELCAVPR
Sequence of Cytochrome P450 2D6 (P10635 whole entry): as above
Sequence of Interleukin-1 receptor-associated kinase 3 (Homo sapiens) (Q9Y616 whole entry, canonical isoform): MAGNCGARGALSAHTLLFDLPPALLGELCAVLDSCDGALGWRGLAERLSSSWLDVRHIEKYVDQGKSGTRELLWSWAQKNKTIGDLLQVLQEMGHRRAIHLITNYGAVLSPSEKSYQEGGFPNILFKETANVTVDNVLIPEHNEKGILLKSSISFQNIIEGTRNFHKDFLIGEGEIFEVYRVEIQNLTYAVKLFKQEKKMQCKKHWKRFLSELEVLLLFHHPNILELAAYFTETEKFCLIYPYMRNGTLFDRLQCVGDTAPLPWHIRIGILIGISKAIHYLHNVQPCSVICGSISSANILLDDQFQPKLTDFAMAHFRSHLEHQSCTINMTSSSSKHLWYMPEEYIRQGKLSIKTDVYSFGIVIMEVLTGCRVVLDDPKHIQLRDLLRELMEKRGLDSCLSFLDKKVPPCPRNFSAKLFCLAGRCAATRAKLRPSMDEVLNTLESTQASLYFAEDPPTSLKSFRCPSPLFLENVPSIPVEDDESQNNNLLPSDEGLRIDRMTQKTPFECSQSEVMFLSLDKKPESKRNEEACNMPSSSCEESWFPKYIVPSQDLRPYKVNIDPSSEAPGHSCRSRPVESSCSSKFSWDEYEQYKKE
Sequence of CYP1A2 (P05177 whole entry): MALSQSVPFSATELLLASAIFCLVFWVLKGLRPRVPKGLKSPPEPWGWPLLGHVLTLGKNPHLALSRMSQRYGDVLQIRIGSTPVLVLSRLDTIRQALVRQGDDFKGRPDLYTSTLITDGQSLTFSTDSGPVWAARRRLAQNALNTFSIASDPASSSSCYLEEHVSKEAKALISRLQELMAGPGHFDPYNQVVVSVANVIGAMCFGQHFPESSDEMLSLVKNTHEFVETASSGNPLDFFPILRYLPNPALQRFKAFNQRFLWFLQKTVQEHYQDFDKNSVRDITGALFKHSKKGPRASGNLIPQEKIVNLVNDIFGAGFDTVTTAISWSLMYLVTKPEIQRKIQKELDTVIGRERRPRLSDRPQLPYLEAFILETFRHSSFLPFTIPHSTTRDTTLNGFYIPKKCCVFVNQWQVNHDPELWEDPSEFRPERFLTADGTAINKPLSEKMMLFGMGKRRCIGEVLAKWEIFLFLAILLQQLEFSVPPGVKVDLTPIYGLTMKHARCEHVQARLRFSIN
Sequence of MAP kinase-interacting serine/threonine-protein kinase 2 (Homo sapiens) (Q9HBH9 whole entry, looked up): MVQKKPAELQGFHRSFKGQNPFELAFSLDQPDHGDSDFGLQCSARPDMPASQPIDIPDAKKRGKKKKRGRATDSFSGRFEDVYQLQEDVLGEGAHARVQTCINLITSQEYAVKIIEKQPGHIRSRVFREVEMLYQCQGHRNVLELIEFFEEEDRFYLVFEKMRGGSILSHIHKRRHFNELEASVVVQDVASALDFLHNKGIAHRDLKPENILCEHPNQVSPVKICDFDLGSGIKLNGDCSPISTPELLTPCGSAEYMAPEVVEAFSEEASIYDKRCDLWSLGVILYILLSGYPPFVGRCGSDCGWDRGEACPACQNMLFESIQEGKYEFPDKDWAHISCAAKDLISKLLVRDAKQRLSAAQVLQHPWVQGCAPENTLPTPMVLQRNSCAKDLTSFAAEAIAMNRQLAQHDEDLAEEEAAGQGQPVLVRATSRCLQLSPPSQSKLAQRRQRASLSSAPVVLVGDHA
Sequence of Casein kinase I isoform gamma-2 (Homo sapiens) (P78368 whole entry, looked up, canonical isoform): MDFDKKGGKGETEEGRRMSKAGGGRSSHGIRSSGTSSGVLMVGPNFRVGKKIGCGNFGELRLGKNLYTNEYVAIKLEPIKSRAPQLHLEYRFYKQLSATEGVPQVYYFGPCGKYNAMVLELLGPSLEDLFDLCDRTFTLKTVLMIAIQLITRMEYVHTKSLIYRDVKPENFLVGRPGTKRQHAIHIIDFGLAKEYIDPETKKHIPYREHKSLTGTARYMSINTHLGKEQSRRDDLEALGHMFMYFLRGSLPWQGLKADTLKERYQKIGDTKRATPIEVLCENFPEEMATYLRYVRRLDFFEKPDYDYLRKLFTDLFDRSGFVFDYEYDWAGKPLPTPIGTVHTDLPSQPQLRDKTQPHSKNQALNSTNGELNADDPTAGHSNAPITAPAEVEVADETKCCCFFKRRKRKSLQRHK
Sequence of Cytochrome P450 2C9 (P11712 whole entry): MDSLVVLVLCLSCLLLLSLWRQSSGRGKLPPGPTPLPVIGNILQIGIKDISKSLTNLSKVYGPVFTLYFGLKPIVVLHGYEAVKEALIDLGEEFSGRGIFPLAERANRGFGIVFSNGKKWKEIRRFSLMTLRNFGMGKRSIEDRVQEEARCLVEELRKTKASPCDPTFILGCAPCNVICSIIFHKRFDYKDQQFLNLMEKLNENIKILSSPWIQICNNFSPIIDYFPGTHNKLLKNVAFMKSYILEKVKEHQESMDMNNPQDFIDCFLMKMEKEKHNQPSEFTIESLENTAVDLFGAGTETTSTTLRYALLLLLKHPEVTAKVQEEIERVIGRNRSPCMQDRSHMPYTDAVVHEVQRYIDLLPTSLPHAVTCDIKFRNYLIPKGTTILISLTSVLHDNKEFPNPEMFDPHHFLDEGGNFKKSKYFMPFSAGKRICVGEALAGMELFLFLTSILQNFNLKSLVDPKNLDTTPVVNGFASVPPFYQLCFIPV
Sequence of Dual specificity protein kinase CLK4 (Homo sapiens) (Q9HAZ1 whole entry, looked up, canonical isoform): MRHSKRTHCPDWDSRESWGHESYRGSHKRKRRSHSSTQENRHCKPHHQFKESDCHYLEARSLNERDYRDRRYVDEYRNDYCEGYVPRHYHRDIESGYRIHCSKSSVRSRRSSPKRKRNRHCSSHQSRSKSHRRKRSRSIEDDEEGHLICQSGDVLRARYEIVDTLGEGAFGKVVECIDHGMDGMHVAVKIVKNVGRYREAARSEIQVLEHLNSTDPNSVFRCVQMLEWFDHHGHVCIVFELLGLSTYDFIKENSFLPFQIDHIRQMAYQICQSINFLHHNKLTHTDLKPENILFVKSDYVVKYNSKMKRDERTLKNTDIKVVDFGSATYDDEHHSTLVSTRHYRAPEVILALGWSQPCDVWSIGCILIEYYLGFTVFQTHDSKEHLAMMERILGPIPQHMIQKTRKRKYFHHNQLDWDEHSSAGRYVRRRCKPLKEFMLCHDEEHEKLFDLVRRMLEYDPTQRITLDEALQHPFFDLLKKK

CC[C@@H]1[C@H](F)C(=O)N[C@@H]1COc1nccc2cc(C(N)=O)c(OC)cc12 [ZIMLOVISERTIB]
Papp A→B [1]: 9.6 ×10⁻⁶ cm/s
logD [2]: 2
inhibition at 3 µM (CYP1A2): < 5%
inhibition at 3 µM (CYP2D6): < 5%
inhibition at 3 µM (CYP3A4): < 5%
solubility [3]: 65 µg/mL (≈ 180 µM)
half-life [4]: 1.4 to 2.1 h
clearance (Rattus norvegicus [5]): 56 mL/min/kg
clearance (Canis familiaris): 10 mL/min/kg
clearance (Cynomolgus monkey): 10 mL/min/kg
bioavailability [6]: 41%
inhibition [7]: > 70%
inhibition [8]: > 70%
inhibition [9]: > 70%
inhibition [10]: > 50%
inhibition [11]: > 50%
inhibition [12]: > 50%
inhibition at 100 µM (hERG (KCNH2)): 25%
TDI (Cytochrome P450 2C8): Not Active
TDI (Cytochrome P450 2C9): Not Active
TDI (Cytochrome P450 2D6): Not Active
inhibition in vivo at 0.3 mg/kg (Rattus norvegicus [13]): 12%
Cp(f) (Plasma [14]): 7.7 nM
Cp(f) (Plasma [15]): 150 nM
